# Compounds with a hit are over-represented: about 2.7% of the library has one in this group of screens.
# ASAP1 GAP inh = inhibitors of human ASAP1 ArfGAP activity, primary screen, biochemical, fluorescence polarization. Arf-GAP with SH3 domain, ANK repeat and PH domain-containing protein 1 (Homo sapiens), …. ASAP1-stimulated ARF1 GTP hydrolysis, GDP FP detection. inhibition, % at 16.5 µM. 0.19% of 360,000 active. AID 624377, 2012; in the data active = inhibition above about 25%;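 note: 0% = vehicle with enzyme and substrate and 100% = no enzyme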
# Target sequence (Q9ULH1 325-724 limits assumed): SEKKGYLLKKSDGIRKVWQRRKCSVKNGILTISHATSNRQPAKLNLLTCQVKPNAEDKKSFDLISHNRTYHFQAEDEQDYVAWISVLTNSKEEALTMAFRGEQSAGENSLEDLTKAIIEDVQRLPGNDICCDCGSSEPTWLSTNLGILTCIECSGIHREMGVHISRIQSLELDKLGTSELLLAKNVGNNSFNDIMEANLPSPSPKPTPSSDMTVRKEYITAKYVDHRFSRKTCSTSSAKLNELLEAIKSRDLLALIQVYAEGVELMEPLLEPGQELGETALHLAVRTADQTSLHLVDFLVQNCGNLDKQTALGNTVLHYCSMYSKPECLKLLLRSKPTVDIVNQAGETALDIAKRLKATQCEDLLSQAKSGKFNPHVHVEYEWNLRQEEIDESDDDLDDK
# sPLA2-III inh = human group III sPLA2 inhibitors, primary screen, biochemical, QFRET, BODIPY PC-A2 liposome substrate. AID 743126, 2013. inhibition, % at 12.2 µM. QFRET BODIPY PC-A2 liposome hydrolysis, fluorescence. 0.56% of 370,000 active. Group 3 secretory phospholipase A2 (Homo sapiens), Q9NZ20;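 active = inhibition above mean plus 3 SD of compounds lying within the high and low control bounds, cut at about 19% in these data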;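 note: 0% = median of test compound wells and 100% = no enzyme DMSO wells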
# MsrA inh = bovine MsrA enzyme inhibitors, primary screen, biochemical, absorbance, HTS; Methionine sulfoxide reductase A (Bos taurus); purified bovine MsrA, absorbance read-out; inhibition, % at 15.5 µM; 0.75% of 360,000 active; AID 651718, 2012; in the data active = inhibition above about 4.5%;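 note: 0% = vehicle wells with enzyme and 100% = reference inhibitor wells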
# MsrA act = bovine MsrA enzyme activators, primary screen, biochemical, absorbance, HTS. AID 602163, 2012. purified bovine MsrA, absorbance read-out. activation, % at 10.6 µM. 0.3% of 360,000 active. Methionine sulfoxide reductase A (Bos taurus); in the data active = activation above about 7.5%;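 note: 0% = vehicle and 100% = reference activator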
# Rev-erbA mod = modulators of Rev-erb alpha DNA binding, primary screen, biochemical, FITC-DNA, fluorescence polarization, uHTS | Nuclear receptor subfamily 1 group D member 1 (Homo sapiens), P20393 | Rev-erbα–FITC-DNA binding, 90 min | 0.79% of 370,000 active | activity, % at 10 µM;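 active = activity above about 14%, limit read from the data; passing the limit was not always enough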;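 note: 0% = DMSO wells with 35 nM protein and 100% = DMSO wells with 750 nM protein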
# ARFGAP1 inh = inhibitors of rat ARFGAP1 GAP activity, primary screen, biochemical, fluorescence polarization, GDP tracer. ADP-ribosylation factor GTPase-activating protein 1 (Rattus norvegicus), Q62848. 0.26% of 360,000 active. Arfgap1-stimulated ARF1 GTP hydrolysis, GDP FP detection. AID 651572, 2012. inhibition, % at 16.5 µM;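 active = inhibition above a per-plate limit, mean inhibition of low control wells plus 3 SD, cut at about 25% in these data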;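 note: 0% = DMSO wells with enzyme and 100% = wells lacking Arfgap1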
# Target sequence (Q62848 1-136 limits assumed): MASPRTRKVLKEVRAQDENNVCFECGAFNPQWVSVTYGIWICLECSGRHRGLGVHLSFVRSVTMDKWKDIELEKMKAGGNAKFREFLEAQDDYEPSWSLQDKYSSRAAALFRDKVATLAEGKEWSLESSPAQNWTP
#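 System: truncated rat Arfgap1 GAP domain / Benchmarks: high control wells lacking Arfgap1, low control full reaction with DMSO / Times: compound-enzyme preincubation 20 min, reaction 120 min, detection 60 min, 25 °C / Repeats: one replicate per compound / Also added: human ARF1(Δ1-17)-GTP substrate / Measured by: Tracer-displacement fluorescence polarization with EDTA stop, 620/688 nm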
# MsrA activ conf = bovine MsrA activators, retest, confirmation, biochemical, absorbance, HTS; shares compounds with MsrA act; AID 602270, 2012; 12% of 1,000 active; purified bovine MsrA, absorbance read-out; activation, % at 10.6 µM; in the data active = activation above about 4%;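 note: enzyme coupled to thioredoxin and thioredoxin reductase with NADPH; 0% = vehicle wells and 100% = reference activator wells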
# ASAP1 GAP conf = ASAP1 GAP activity inhibitors, confirmation, biochemical, fluorescence polarization, human, triplicate; shares compounds with ASAP1 GAP inh; ASAP1-stimulated Arf1 GTPase, GDP fluorescence polarization; inhibition, % at 16.5 µM; 37% of 620 active; AID 624431, 2012;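 active = mean inhibition over triplicates exceeds the hit threshold derived for the earlier primary screening run, cut at about 25% in these data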
# sPLA2 confirm = human group III sPLA2 inhibitors, confirmation, biochemical, QFRET, triplicate; inhibition, % at 12.2 µM; shares compounds with sPLA2-III inh; AID 743280, 2014; recombinant hGIII-sPLA2, BODIPY PC-A2 QFRET fluorescence; 34% of 2,000 active;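 active = mean inhibition across triplicates above the hit cutoff set in the earlier primary screen, cut at about 19% in these data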;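 note: 0% = enzyme with DMSO and 100% = DMSO wells lacking enzyme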
# BODIPY interf = 535nm fluorescence optical interference, confirmation, artefact control for HGIII-sPLA2 inhibitor project, biochemical, QFRET. shares compounds with sPLA2-III inh. BODIPY FL product fluorescence interference. inhibition, % at 12.2 µM. 8.5% of 2,000 active;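 active = average inhibition above the solvent-only control mean plus 3 SD, cut at about 6% in these data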;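 note: 0% = DMSO with substrate plus product and 100% = DMSO with substrate alone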
# Rev-erbA confirm = modulators of Rev-erb alpha DNA binding, confirmation, biochemical, FITC-DNA, fluorescence polarization, single point | activation, % at 25 µM | 61% of 3,000 active | 90 min | AID 1259319, 2017 | shares compounds with Rev-erbA mod;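 active = activation at or above a set limit, or at least 3 SD above the negative control mean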;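 note: 0% = 35 nM protein with DMSO and 100% = 750 nM protein high control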
# Numbers without * were called inactive; / = no result given; ! = not confirmed by another sample.
SMILES,ASAP1 GAP inh,sPLA2-III inh,MsrA inh,MsrA act,Rev-erbA mod,ARFGAP1 inh,MsrA activ conf,others
CCCCNc1cc(NC(C)=O)cc2cc(OC)c(OC)cc12,8,10,-1,-2,3,2,/,
O=C(O)c1ccc(/C=N\Nc2ccc(S(=O)(=O)N3CCOCC3)cc2[N+](=O)[O-])cc1,5,14,0,-3,14,3,/,
S=c1[nH]nc2ccc3ccccc3n12,-7,26*,2,11*,10,15,2,sPLA2 confirm=23*;BODIPY interf=0
Cc1ccc2c(CC(=O)N3CCOCC3)coc2c1,-4,-1,1,-10,-3,1,/,
COc1ccc(CCn2c(C)c(C(C)=O)c3cc(OC(=O)c4ccco4)ccc32)cc1OC,25*,-2,1,-1,0,-8,/,ASAP1 GAP conf=6
COc1ccc(/C=C/C(=O)Nc2ccc(OC)cc2[N+](=O)[O-])cc1,0,3,0,-7,1,-5,/,
C=C1C(=O)OCC2C(C(=O)O)=CC3C(C)C(C)=CC123 (centres undefined),12,6,1,-2,4,5,/,
CN(C)c1ccc(C=c2c3cc(O)ccc3n3c2cc(-c2ccccc2)[n+]3C)cc1,18,-3,2,17*,22*,-4,8.1*,Rev-erbA confirm=-2
CCCCOC(=O)Nc1ccccc1C(=O)N1CCCC1,8,22*,1,15*,-2,14,0,sPLA2 confirm=2;BODIPY interf=-9
COc1ccc2oc(/C=C/N(C)C)c(C(=O)c3ccc(Cl)cc3)c2c1,-2,2,1,-10,-1,-4,/,
Cc1ccc(S(=O)(=O)Nc2cccc(-c3ccc4nnc(C)n4n3)c2)s1,12,1,-1,20*,-6,-6,0,
S=c1[nH]c2cc(Cl)ccc2s1,-1,24*,1,12*,2,15,4.8*,sPLA2 confirm=21*;BODIPY interf=1
O=C(c1ccc(Cl)cc1)C(CN1CCCCC1)c1ccccc1 (centres undefined),6,1,1,-2,-1,2,/,
O=C(Cn1sc2ccccc2c1=O)Nc1ccccc1,-1,5,0,7.7*,15*,1,2,Rev-erbA confirm=-4
Fc1ccccc1/C=N/n1c(C2CCCCC2)n[nH]c1=S,-13,14,2,2,-2,11,/,
CC(C)(C)C1CCc2c(sc(NC(=O)c3ccncc3)c2C(N)=O)C1 (centres undefined),-3,1,2,-3,-1,-6,/,
CC(=O)Nc1ccc(S(=O)(=O)NC2=C(N3CCN(Cc4ccccc4)CC3)C(=O)c3ccccc3C2=O)cc1,-4,21*!,1,8.1*!,16,1,1,sPLA2 confirm=25*;BODIPY interf=-6
COc1ccc(C(=O)NC(C)c2ccc(-n3ccnc3)cc2)cc1[N+](=O)[O-] (centres undefined),25*,1,-1,-3,2,-4,/,ASAP1 GAP conf=12
Clc1ccc(-n2c(SCc3cccc4ccccc34)nnc2-c2ccccc2)cc1,/,-9,/,/,3,/,/,

# Assay outcomes (PubChem)
